Test results as given in ChEMBL document CHEMBL1146275, “5-HT2C antagonists based on fused heterotricyclic templates: design, synthesis and biological evaluation” (Bioorg Med Chem Lett, 2007).
The source made the active and inactive calls. The rule behind the calls is not given here.

Legend:
[1] = target: T1, 5-hydroxytryptamine receptor 2C (Homo sapiens) (UniProt P28335); experiment: Agonist activity at human 5HT2C receptor expressed in HEK293 cells by measuring intracellular calcium mobilization upto 10 uM; format: functional, cell-based
T1 sequence (whole entry): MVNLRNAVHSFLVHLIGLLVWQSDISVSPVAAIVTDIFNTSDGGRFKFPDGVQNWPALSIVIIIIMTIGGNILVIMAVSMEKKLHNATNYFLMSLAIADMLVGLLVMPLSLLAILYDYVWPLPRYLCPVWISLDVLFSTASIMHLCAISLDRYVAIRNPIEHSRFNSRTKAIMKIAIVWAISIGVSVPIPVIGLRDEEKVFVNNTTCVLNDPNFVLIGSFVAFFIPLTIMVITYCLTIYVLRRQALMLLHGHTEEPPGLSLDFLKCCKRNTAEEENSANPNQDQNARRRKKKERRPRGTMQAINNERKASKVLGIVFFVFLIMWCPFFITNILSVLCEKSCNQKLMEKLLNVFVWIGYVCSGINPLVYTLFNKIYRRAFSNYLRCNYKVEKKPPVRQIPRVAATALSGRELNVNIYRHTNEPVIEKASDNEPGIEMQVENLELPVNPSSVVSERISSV

[2] = target: T2, 5-hydroxytryptamine receptor 2B (Homo sapiens, UniProt P41595); experiment: Agonist activity at human 5HT2B receptor expressed in HEK293 cells by measuring intracellular calcium mobilization upto 10 uM; format: functional, cell-based
T2 sequence (P41595 whole entry): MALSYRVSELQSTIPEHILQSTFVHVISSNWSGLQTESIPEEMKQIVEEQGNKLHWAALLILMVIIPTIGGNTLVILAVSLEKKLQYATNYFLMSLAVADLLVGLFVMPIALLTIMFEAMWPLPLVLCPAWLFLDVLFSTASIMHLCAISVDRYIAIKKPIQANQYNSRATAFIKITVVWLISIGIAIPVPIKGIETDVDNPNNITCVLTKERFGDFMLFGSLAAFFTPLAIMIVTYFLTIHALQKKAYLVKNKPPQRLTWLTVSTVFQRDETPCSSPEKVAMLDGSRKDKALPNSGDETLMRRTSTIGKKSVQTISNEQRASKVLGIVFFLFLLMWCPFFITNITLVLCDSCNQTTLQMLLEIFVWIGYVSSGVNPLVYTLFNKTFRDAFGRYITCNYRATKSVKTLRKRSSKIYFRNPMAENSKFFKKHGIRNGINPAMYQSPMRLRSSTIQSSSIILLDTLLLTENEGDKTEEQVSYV

[3] = target: T3, 5-hydroxytryptamine receptor 2A (Homo sapiens, UniProt P28223); experiment: Agonist activity at human 5HT2A receptor expressed in HEK293 cells by measuring intracellular calcium mobilization upto 10 uM; format: functional, cell-based
T3 sequence (P28223 whole entry): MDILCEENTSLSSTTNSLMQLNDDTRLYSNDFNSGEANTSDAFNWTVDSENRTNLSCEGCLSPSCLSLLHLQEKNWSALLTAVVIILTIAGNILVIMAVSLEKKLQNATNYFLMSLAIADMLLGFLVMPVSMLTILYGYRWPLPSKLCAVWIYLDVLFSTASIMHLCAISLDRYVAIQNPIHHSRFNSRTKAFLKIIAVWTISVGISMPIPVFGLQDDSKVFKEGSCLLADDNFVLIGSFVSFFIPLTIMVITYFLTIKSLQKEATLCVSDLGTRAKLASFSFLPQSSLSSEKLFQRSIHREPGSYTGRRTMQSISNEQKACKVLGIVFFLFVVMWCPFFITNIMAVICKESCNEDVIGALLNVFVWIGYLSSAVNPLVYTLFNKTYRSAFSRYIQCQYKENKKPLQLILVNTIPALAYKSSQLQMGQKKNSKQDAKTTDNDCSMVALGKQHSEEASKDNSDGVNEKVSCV

[4] = Ratio of drug level in brain to plasma in rat; format: ADME; details: brain and plasma
Outline: (§1)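 Male rats (n = 3) received a 1 mg free base/kg iv bolus (2 mL/kg) of a 0.5 mg free base/mL solution in 25% (v/v) aqueous PEG400 containing 5% (v/v) DMSO. Brain penetration was assessed at 1 h.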

[5] = Bioavailability in rat at 3 mg/kg, po; format: ADME, organism-based; details: in vivo
Outline: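 Oral dosing was 3 mg free base/kg by gavage (5 mL/kg) to male rats (n = 3), from 0.6 mg free base/mL in 0.5% w/v Methocel with 5% DMSO. The iv reference arm was 1 mg free base/kg as a bolus (2 mL/kg) in 25% (v/v) aqueous PEG400 with 5% (v/v) DMSO, n = 3.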

[6] = target: T4, 5-hydroxytryptamine receptor 2C (Homo sapiens, UniProt P28335); experiment: Displacement of [3H]mesulergine from human 5HT2C receptor expressed in HEK293 cells; format: cell-based
T4 sequence (P28335 whole entry): T1 sequence (whole entry)

[7] = target: T3, 5-hydroxytryptamine receptor 2A; experiment: Displacement of [3H]ketanserin from human 5HT2A receptor expressed in HEK293 cells; format: cell-based
[8] = Clearance in rat blood; format: ADME, organism-based; details: whole blood; outline: as §1
[9] = target: T2, 5-hydroxytryptamine receptor 2B; experiment: Displacement of [3H]5-HT from human 5HT2B receptor expressed in HEK293 cells; format: cell-based
[10] = target: T1, 5-hydroxytryptamine receptor 2C (Homo sapiens); experiment: Antagonist activity at human 5HT2C receptor expressed in HEK293 cells by measuring intracellular calcium mobilization; format: functional, cell-based
Outline: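 Antagonism measured as blockade of the 5-HT-evoked response at the human receptor, with affinity expressed as pKb.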

| SMILES | Activity [1] | Activity [2] | Activity [3] | Kp [4] | bioavailability [5] [%] | Ki [6] [nM] | Ki [7] [nM] | clearance [8] [mL/min/kg] | Ki [9] [nM] | pKb [10] |
| --- | --- | --- | --- | --- | --- | --- | --- | --- | --- | --- |
| COc1ccc(N2Cc3cc4ccccc4cc3C2=O)cc1OCCN1CCCCC1 | inactive | inactive | inactive | – | – | – | – | – | – | – |
| COc1ccc(N2Cc3c(c4cc(Cl)ccc4n3C)C2=O)cc1OCCN1CCC(C)CC1 | inactive | inactive | inactive | 1 | 44 | 3.16 | 126 | 23 | 39.8 | 8.6 |
| COc1ccc(N2Cc3c(c4ccc(Cl)cc4n3C)C2=O)cc1OCCN1CCC(C)CC1 | inactive | inactive | inactive | – | – | 3.98 | 251 | – | 200 | – |
| COc1ccc(N2Cc3c(c4cc(F)ccc4n3C)C2=O)cc1OCCN1CCCCC1 | inactive | inactive | inactive | – | – | – | – | – | – | – |
| COc1ccc(N2Cc3c(c4cc(Cl)ccc4n3C)C2=O)cc1OCCN1CCCCC1 | inactive | inactive | inactive | – | 21 | 2.51 | 158 | 39 | > 1000 | – |
| COc1ccc(N2Cc3c(c4ccc(Cl)cc4n3C)C2=O)cc1OCCN1CCCCC1 | inactive | inactive | inactive | – | – | 5.01 | 316 | – | 158 | – |
| COc1ccc(N2Cc3sc4ccccc4c3C2=O)cc1OCCN1CCCCC1 | inactive | inactive | inactive | – | – | 3.16 | 398 | – | > 631 | – |
| COc1ccc(N2Cc3c(c4cc(Cl)c(Cl)cc4n3C)C2=O)cc1OCCN1CCCCC1 | inactive | inactive | inactive | – | – | 6.31 | 501 | – | 200 | – |
| COc1ccc(N2Cc3c(c4cc(F)ccc4n3C)C2=O)cc1OCCN1CCC(C)CC1 | inactive | inactive | inactive | – | – | 2.51 | 158 | – | 63.1 | 8.6 |
| COc1ccc(N2Cc3c(c4ccc(F)cc4n3C)C2=O)cc1OCCN1CCC(C)CC1 | inactive | inactive | inactive | – | – | 15.8 | 251 | – | 251 | 7.5 |
| COc1ccc(N2Cc3c(c4cc(Cl)c(Cl)cc4n3C)C2=O)cc1OCCN1CCC(C)CC1 | inactive | inactive | inactive | – | – | – | – | – | – | – |
| COc1ccc2c(c1)c1c(n2C)CN(c2ccc(OC)c(OCCN3CCC(C)CC3)c2)C1=O | inactive | inactive | inactive | – | – | – | – | – | – | – |
| COc1ccc(N2Cc3c(c4ccc(F)cc4n3C)C2=O)cc1OCCN1CCCCC1 | inactive | inactive | inactive | – | – | 12.6 | > 10000 | – | > 10000 | – |
| COc1ccc(N2Cc3c(c4cccc(F)c4n3C)C2=O)cc1OCCN1CCCCC1 | inactive | inactive | inactive | – | – | – | – | – | – | – |
| COc1ccc(N2Cc3c(c4ccccc4n3C)C2=O)cc1OCCN1CCCCC1.Cl | inactive | inactive | inactive | – | 15 | 6.31 | 501 | 53 | 200 | – |
| COc1ccc(N2Cc3c(c4cccc(F)c4n3C)C2=O)cc1OCCN1CCC(C)CC1 | inactive | inactive | inactive | – | – | 2.51 | 251 | – | 31.6 | – |
| COc1ccc(N2Cc3sc4ccccc4c3C2=O)cc1OCCN1CCC(C)CC1 | inactive | inactive | inactive | – | – | 1.58 | > 794 | – | 200 | 8.7 |
| COc1ccc2c(c1)c1c(n2C)CN(c2ccc(OC)c(OCCN3CCCCC3)c2)C1=O | inactive | inactive | inactive | – | – | 31.6 | 1000 | – | 794 | – |
| COc1ccc(N2C(=O)c3c(n(C)c4ccccc34)C2C)cc1OCCN1CCCCC1 (configuration not stated) | inactive | inactive | inactive | – | – | – | – | – | – | – |
